Assay results as given in ChEMBL document CHEMBL4316610, “Synthesis and Biological Studies of (+)-Liquiditerpenoic Acid A (Abietopinoic Acid) and Representative Analogues: SAR Studies” (J Nat Prod, 2019).
Activity calls are given as the source filed them. No cut-off for these calls is given here.

Experiments:
[1] = Selectivity index, ratio of CC50 for mouse J774 cells to IC50 for Leishmania infantum MCAN/ES/96/BCN150 promastigotes; assay type: toxicity; conditions: read-out: Ratio CC50/IC50
[2] = Selectivity index, ratio of CC50 for mouse J774 cells to IC50 for Leishmania amazonensis MHOM/Br/79/Mari promastigotes; assay type: toxicity; conditions: read-out: Ratio CC50/IC50
Leishmania infantum = assay: Antileishmanial activity against Leishmania infantum MCAN/ES/96/BCN150 promastigotes after 48 hrs by resazurin dye-based fluorometric analysis; assay type: functional, organism-based
Outline: (§1)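 The IC50 is taken as the compound concentration giving a 50% reduction in parasites, reported with SD.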

[3] = Selectivity index, ratio of CC50 for mouse J774 cells to IC50 for Leishmania donovani MHOM/IN/80/DD8 promastigotes; assay type: toxicity; conditions: read-out: Ratio CC50/IC50
Leishmania donovani = assay: Antileishmanial activity against Leishmania donovani MHOM/IN/80/DD8 promastigotes after 48 hrs by resazurin dye-based fluorometric analysis; assay type: functional, organism-based; outline: as §1
[4] = Cytotoxicity against mouse J774 cells assessed as reduction in cell viability after 48 hrs by resazurin dye-based fluorometric analysis
Outline: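 The CC50 is taken as the concentration giving a 50% reduction in cell viability of treated cultures compared with untreated cells.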

[5] = target: T1, GABA-A receptor; alpha-1/beta-2/gamma-2 (Homo sapiens) (UniProt P14867+P47870+P18507); assay: Modulation of recombinant wild type GABAA receptor alpha1beta2gamma2S (unknown origin) expressed in Xenopus laevis oocytes assessed as increase in GABA-evoked chloride current at 100 uM at -70 mV holding potential by two-microelectrode voltage clamp assay relative to control; assay type: cell-based
Outline: (§2)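 Two-microelectrode voltage clamp at -70 mV on Xenopus laevis oocytes expressing α1β2γ2S GABA-A receptors. GABA EC5 (4-5 μM), set individually for each oocyte, applied for 20 s alone, then co-applied with compound at 10 or 100 μM. Potentiation of GABA-evoked current is reported. Dehydroabietic acid served as positive control. Mean ± SEM from at least three oocytes and two oocyte batches.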

[6] = Selectivity index, ratio of CC50 for mouse J774 cells to IC50 for Leishmania guyanensis 141/93 promastigotes; assay type: toxicity; conditions: read-out: Ratio CC50/IC50
Leishmania amazonensis = assay: Antileishmanial activity against Leishmania amazonensis MHOM/Br/79/Mari promastigotes after 48 hrs by resazurin dye-based fluorometric analysis; assay type: functional, organism-based; outline: as §1
Leishmania guyanensis = assay: Antileishmanial activity against Leishmania guyanensis 141/93 promastigotes after 48 hrs by resazurin dye-based fluorometric analysis; assay type: functional, organism-based; outline: as §1
[7] = target: T1, GABA-A receptor; alpha-1/beta-2/gamma-2 (Homo sapiens); assay: Modulation of recombinant wild type GABAA receptor alpha1beta2gamma2S (unknown origin) expressed in Xenopus laevis oocytes assessed as increase in GABA-evoked chloride current at 10 uM at -70 mV holding potential by two-microelectrode voltage clamp assay relative to control; assay type: cell-based; outline: as §2
A549 [8] = assay: Antiproliferative activity against human A549 cells after 48 hrs by SRB assay; assay type: functional; conditions: A549, 48 h
SW1573 [9] = assay: Antiproliferative activity against human SW1573 cells after 48 hrs by SRB assay; assay type: functional; conditions: SW1573, 48 h
HeLa [10] = assay: Antiproliferative activity against human HeLa cells after 48 hrs by SRB assay; assay type: functional
T47D [11] = assay: Antiproliferative activity against human T47D cells after 48 hrs by SRB assay; assay type: functional
HBL-100 [12] = assay: Antiproliferative activity against human HBL100 cells after 48 hrs by SRB assay; assay type: functional; conditions: HBL-100, 48 h
WiDr [13] = assay: Antiproliferative activity against human WiDr cells after 48 hrs by SRB assay; assay type: functional
[14] = Antiproliferative activity against mouse leukemia cells overexpressing BCR/ABL after 72 hrs by CellTiter-Glo luminescent cell viability assay; assay type: functional, cell-based
NALM-6 [15] = assay: Antiproliferative activity against human NALM6 cells after 72 hrs by CellTiter-Glo luminescent cell viability assay; assay type: functional, cell-based; conditions: NALM-6, 72 h
KOPN-8 [16] = assay: Antiproliferative activity against human KOPN8 cells after 72 hrs by CellTiter-Glo luminescent cell viability assay; assay type: functional, cell-based; conditions: KOPN-8, 72 h
KOPN-8 [17] = assay: Induction of apoptosis in human KOPN8 cells assessed as late apoptotic cells at 20 uM after 32 hrs by Annexin V-FITC/propidium iodide staining-based flow cytometric analysis relative to control; assay type: functional
SUP-B15 = assay: Antiproliferative activity against human SUP-B15 cells after 72 hrs by CellTiter-Glo luminescent cell viability assay; assay type: functional, cell-based; conditions: SUP-B15, 72 h
BJ = assay: Antiproliferative activity against human BJ cells after 72 hrs by CellTiter-Glo luminescent cell viability assay; assay type: ADME, cell-based
NALM-6 [18] = assay: Induction of apoptosis in human NALM6 cells at 10 uM after 24 hrs by Annexin V-FITC/propidium iodide staining-based flow cytometric analysis; assay type: functional, cell-based
Outline: (§3)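 Phosphatidylserine exposure read by Annexin V-FITC/propidium iodide flow cytometry; DNA content by PI staining for cell-cycle distribution.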

NALM-6 [19] = assay: Cell cycle arrest in human NALM6 cells assessed as accumulation at G2/M phase at 10 uM after 24 hrs by propidium iodide staining-based flow cytometric analysis; assay type: functional; outline: as §3
NALM-6 [20] = assay: Cell cycle arrest in human NALM6 cells assessed as accumulation at G0/G1 phase at 10 uM after 24 hrs by propidium iodide staining-based flow cytometric analysis; assay type: functional; outline: as §3
UoC-B1 = assay: Antiproliferative activity against human UOCB1 cells after 72 hrs by CellTiter-Glo luminescent cell viability assay; assay type: functional, cell-based; conditions: UoC-B1, 72 h
HeLa [21] = assay: Antiproliferative activity against human HeLa cells; assay type: functional
A549 [22] = assay: Antiproliferative activity against human A549 cells; assay type: functional
HBL-100 [23] = assay: Antiproliferative activity against human HBL100 cells; assay type: functional
SW1573 [24] = assay: Antiproliferative activity against human SW1573 cells; assay type: functional
T47D [25] = assay: Antiproliferative activity against human T47D cells; assay type: functional
WiDr [26] = assay: Antiproliferative activity against human WiDr cells; assay type: functional
[27] = Leishmania infantum, MCAN/ES/96/BCN150, 48 h, read-out: IC50
[28] = Leishmania donovani, MHOM/IN/80/DD8, 48 h, read-out: IC50
[29] = Leishmania donovani, MHOM/IN/80/DD8, 48 h, read-out: log(1/IC50) (converted)
[30] = Leishmania amazonensis, MHOM/Br/79/Mari, 48 h, read-out: IC50
[31] = Leishmania guyanensis, 141/93, 48 h, read-out: IC50

Structure (SMILES)	selectivity ratio [1]	selectivity ratio [2]	IC50 (Leishmania infantum; [27])	selectivity ratio [3]	IC50 (Leishmania donovani; [28])	IC50 (Leishmania donovani; [29])	CC50 at 48 h [4]	Activity [5]	selectivity ratio [6]	IC50 (Leishmania amazonensis; [30])	IC50 (Leishmania guyanensis; [31])	Activity [7]	other results
CC(C)c1cc2c(cc1O)[C@@]1(C)CCC[C@@](C)(CO)[C@@H]1CC2 [18-HYDROXYFERRUGINOL]	33.4	3	0.7 µM	1.7	13.9 µM	13.9 µM	23.4 µM	154%	1.9	7.7 µM	12.5 µM	29.3%	–
COc1cc([C@@H]2c3cc4c(cc3[C@@H](O[C@@H]3O[C@@H]5CO[C@@H](C)O[C@H]5[C@H](O)[C@H]3O)[C@H]3COC(=O)[C@H]23)OCO4)cc(OC)c1O [ETOPOSIDE]	–	–	–	–	–	–	–	–	–	–	–	–	GI50 (A549 [8]): 1.5 µM; GI50 (SW1573 [9]): 15 µM; GI50 (HeLa [10]): 3.3 µM; GI50 (T47D [11]): 22 µM; GI50 (HBL-100 [12]): 1.4 µM; GI50 (WiDr [13]): 23 µM
CN[C@@H]1C[C@H]2O[C@@](C)([C@@H]1OC)n1c3ccccc3c3c4c(c5c6ccccc6n2c5c31)C(=O)NC4 [STAUROSPORINE]	–	–	–	–	–	–	–	–	–	–	–	–	EC50 [14]: 0.35 µM; EC50 (NALM-6 [15]): 1.4 µM
CC(C)c1cc2c(cc1O)[C@@]1(C)CCC[C@@](C)(C(=O)O)[C@@H]1CC2	2	1.6	43.6 µM	1.5	58.1 µM	58.1 µM	85.8 µM	12.1%	1.2	54.1 µM	71.4 µM	8.9%	–
CC(C)c1cc2c(cc1O)[C@@]1(C)CCC[C@@](C)(CO)[C@@H]1CC2=O	1.5	1.4	9.7 µM	0.7	19.7 µM	19.7 µM	14.4 µM	-30.3%	0.9	10.2 µM	16.5 µM	4.5%	–
CC(C)c1cc2c(cc1O)[C@@]1(C)CCC[C@@](C)(C(=O)O)[C@@H]1CC2=O	–	–	–	–	–	–	219 µM	-21.1%	–	–	–	-2%	IC50 (Leishmania infantum): Not Active; IC50 (Leishmania donovani): Not Active; IC50 (Leishmania amazonensis): Not Active; IC50 (Leishmania guyanensis): Not Active
COC(=O)[C@]1(C)CCC[C@]2(C)c3cc(OC(C)=O)c(C(C)C)cc3CC[C@@H]12	20.4	8.2	1.3 µM	3.3	8.1 µM	8.12 µM	26.5 µM	26.3%	4.8	3.2 µM	5.5 µM	5.1%	GI50 (A549 [8]): 11 µM; GI50 (SW1573 [9]): 12 µM; EC50 (KOPN-8 [16]): 21 µM; Activity (KOPN-8 [17]): >85%; EC50 (SUP-B15): 20.2 µM; GI50 (HeLa [10]): 4.4 µM; GI50 (T47D [11]): 14 µM; GI50 (HBL-100 [12]): 15 µM; EC50 [14]: 14.3 µM; EC50 (BJ): Non-Toxic; Activity (NALM-6 [18]): inactive; Activity (NALM-6 [19]): Active; Activity (NALM-6 [20]): Active; GI50 (WiDr [13]): 16 µM; EC50 (UoC-B1): > 40 µM; EC50 (NALM-6 [15]): 8.8 µM
COC(=O)[C@]1(C)CCC[C@]2(C)c3cc(O)c(C(C)C)cc3CC[C@@H]12	6.8	8.7	5 µM	3.7	9.21 µM	9.21 µM	34.2 µM	378%	5.8	3.9 µM	5.9 µM	23.7%	GI50 (A549 [8]): 9.4 µM; GI50 (SW1573 [9]): 11 µM; GI50 (HeLa [10]): 5.8 µM; GI50 (T47D [11]): 19 µM; GI50 (HBL-100 [12]): 9.7 µM; GI50 (WiDr [13]): 23 µM
CCCCCCCCCCCCCCCCOP(=O)([O-])OCC[N+](C)(C)C [MILTEFOSINE]	40.1	2.9	–	909	–	–	–	–	7.5	–	–	–	–
COC(=O)[C@]1(C)CCC[C@]2(C)c3ccc(C(C)C)cc3CC[C@@H]12 [METHYL DEHYDROABIETATE]	–	–	–	–	–	–	–	–	–	–	–	–	GI50 (HeLa [21]): 15 µM; GI50 (A549 [22]): 15 µM; GI50 (HBL-100 [23]): 19 µM; GI50 (SW1573 [24]): 22 µM; GI50 (T47D [25]): 16 µM; GI50 (WiDr [26]): 10 µM
COC(=O)[C@]1(C)CCC[C@]2(C)c3cc(O)c(C(C)C)cc3C(=O)C[C@@H]12	–	–	–	–	–	–	154 µM	242%	–	–	–	37.4%	–
